The source of these data is ChEMBL document CHEMBL2311433, “Inhibition of protein glycation by urea and thiourea derivatives of glycine/proline conjugated benzisoxazole analogue - synthesis and structure-activity studies” (Eur J Med Chem, 2013).

The structures appear in SMILES notation.

Chain of Albumin (P02769 whole entry): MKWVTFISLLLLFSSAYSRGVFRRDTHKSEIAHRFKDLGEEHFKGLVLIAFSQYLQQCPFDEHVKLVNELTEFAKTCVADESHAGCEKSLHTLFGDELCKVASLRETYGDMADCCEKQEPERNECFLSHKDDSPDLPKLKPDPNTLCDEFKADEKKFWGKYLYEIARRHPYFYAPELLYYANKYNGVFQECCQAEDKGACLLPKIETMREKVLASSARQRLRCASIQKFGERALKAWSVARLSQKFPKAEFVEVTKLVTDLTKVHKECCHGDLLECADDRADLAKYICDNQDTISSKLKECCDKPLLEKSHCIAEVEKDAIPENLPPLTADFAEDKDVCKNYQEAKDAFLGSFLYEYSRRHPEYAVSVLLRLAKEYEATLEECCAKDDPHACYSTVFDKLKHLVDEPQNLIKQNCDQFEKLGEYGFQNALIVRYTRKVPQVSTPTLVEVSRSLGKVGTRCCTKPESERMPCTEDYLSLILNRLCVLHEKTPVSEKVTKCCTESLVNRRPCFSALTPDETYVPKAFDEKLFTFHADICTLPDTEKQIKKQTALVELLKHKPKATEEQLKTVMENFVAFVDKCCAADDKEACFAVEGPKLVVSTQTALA

The first test addresses Albumin (Bos taurus, UniProt P02769). Put plainly: Inhibition of glycation of bovine serum albumin assessed as advanced glycated end product measured after 7 days by spectrofluorimeter in presence of glucose anhydrous.
Conditions: not given; call rule not given here
The method, boiled down:
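BSA (10 mg/mL) incubated with anhydrous glucose (50 mg/mL) in 67 mM sodium phosphate buffer, pH 7.4, containing 3 mM sodium azide; compounds dissolved in DMSO. Incubation 37 °C for 7 days. Then 100% trichloroacetic acid added and the mixture centrifuged at 15,000 rpm, 4 min, 4 °C. A PBS, pH 10, was also prepared.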
As to `O=C(CNC(=S)Nc1cccc(Cl)c1)N1CCC(c2noc3cc(F)ccc23)CC1`, the IC50 (commonly the midpoint of a concentration-inhibition curve) is “Not Active”. With `CC(C)(C)OC(=O)NCC(=O)N1CCC(c2noc3cc(F)ccc23)CC1`, the IC50 result is “Not Active”. With `O=C(CNC(=S)Nc1ccc(Cl)cc1)N1CCC(c2noc3cc(F)ccc23)CC1`, the concentration for half-maximal inhibition (IC50) entry is “Not Active”. Take `CC(C)(C)OC(=O)N1CCCC1C(=O)N1CCC(c2noc3cc(F)ccc23)CC1` (stereo not given): the IC50 result was “Not Active”.

Staying with this test, now noted: read-out: IC50.
For `O=C(C1CCCN1C(=O)Nc1ccccc1)N1CCC(c2noc3cc(F)ccc23)CC1` (stereo not given), the IC50 amounted to 340 µM. Same read-out and setting: to `COc1ccc(NC(=O)N2CCCC2C(=O)N2CCC(c3noc4cc(F)ccc34)CC2)cc1` (stereo not given) belongs 22.1 µM. Take `O=C(CNC(=S)Nc1cccc(Br)c1)N1CCC(c2noc3cc(F)ccc23)CC1`: the IC50 is 4.9 µM. For the compound `O=C(C1CCCN1C(=O)Nc1cccc(F)c1)N1CCC(c2noc3cc(F)ccc23)CC1` (stereo not given), the IC50 was determined as 117 µM. In the case of `O=C(CNC(=S)Nc1ccccc1F)N1CCC(c2noc3cc(F)ccc23)CC1`, the IC50 amounted to 9.1 µM. For the compound `O=C(C1CCCN1C(=O)Nc1ccc(Br)cc1)N1CCC(c2noc3cc(F)ccc23)CC1` (stereo not given), the half-maximal inhibitory concentration (IC50) stood at 6.8 µM.

On to `COc1cccc(NC(=S)N2CCCC2C(=O)N2CCC(c3noc4cc(F)ccc34)CC2)c1` (stereo not given), for which the IC50 was determined as 20.5 µM. On to `O=C(CNC(=S)Nc1ccccc1Br)N1CCC(c2noc3cc(F)ccc23)CC1`, for which the IC50 came out at 6.3 µM. The same measure, in the same setting: to `O=C(C1CCCN1C(=O)Nc1cccc(Br)c1)N1CCC(c2noc3cc(F)ccc23)CC1` (stereo not given) belongs 6.9 µM; to `O=C(C1CCCN1C(=S)Nc1ccccc1)N1CCC(c2noc3cc(F)ccc23)CC1` (stereo not given), 295 µM.

On to `O=C(C1CCCN1C(=O)Nc1ccc(F)cc1)N1CCC(c2noc3cc(F)ccc23)CC1` (stereo not given), for which the IC50 turned out to be 76.1 µM. `COc1ccc(NC(=S)NCC(=O)N2CCC(c3noc4cc(F)ccc34)CC2)cc1`: the IC50 is 3.6 µM.

In the case of `O=C(C1CCCN1C(=O)Nc1ccccc1F)N1CCC(c2noc3cc(F)ccc23)CC1` (stereo not given), the IC50 was found to be 54.8 µM.

Consider `O=C(NCC(=O)N1CCC(c2noc3cc(F)ccc23)CC1)Nc1cccc(F)c1`, for which the IC50 was found to be 100 µM. Consider `COc1ccccc1NC(=S)N1CCCC1C(=O)N1CCC(c2noc3cc(F)ccc23)CC1` (stereo not given), for which the IC50 amounted to 5.2 µM.

Turning to `O=C(CNC(=S)Nc1ccc(F)cc1)N1CCC(c2noc3cc(F)ccc23)CC1`, the IC50 worked out at 70.3 µM. Still for that read-out and setting: the value for `O=C(C1CCCN1C(=O)Nc1ccc(Cl)cc1)N1CCC(c2noc3cc(F)ccc23)CC1` (stereo not given) was 60.3 µM; that for `C[C@@H]1O[C@@H](OC[C@H]2O[C@@H](Oc3c(-c4ccc(O)c(O)c4)oc4cc(O)cc(O)c4c3=O)[C@H](O)[C@@H](O)[C@@H]2O)[C@H](O)[C@H](O)[C@H]1O` [RUTIN] was 41.9 µM; that for `COc1ccc(NC(=O)NCC(=O)N2CCC(c3noc4cc(F)ccc34)CC2)cc1` was 19.5 µM.

For the compound `O=C(C1CCCN1C(=S)Nc1ccccc1F)N1CCC(c2noc3cc(F)ccc23)CC1` (stereo not given), the IC50 was 7.8 µM. Regarding `COc1ccccc1NC(=O)N1CCCC1C(=O)N1CCC(c2noc3cc(F)ccc23)CC1` (stereo not given), the IC50 was determined as 30.6 µM. Still for that read-out and setting: the value for `O=C(C1CCCN1C(=S)Nc1ccccc1Br)N1CCC(c2noc3cc(F)ccc23)CC1` (stereo not given) was 7.8 µM. On the same count and under the same terms, the value for `COc1cccc(NC(=O)N2CCCC2C(=O)N2CCC(c3noc4cc(F)ccc34)CC2)c1` (stereo not given) was 33.4 µM; that for `O=C(C1CCCN1C(=S)Nc1ccc(Cl)cc1)N1CCC(c2noc3cc(F)ccc23)CC1` (stereo not given) was 59.4 µM; that for `O=C(NCC(=O)N1CCC(c2noc3cc(F)ccc23)CC1)Nc1ccc(Br)cc1` was 8.5 µM.

Regarding `O=C(NCC(=O)N1CCC(c2noc3cc(F)ccc23)CC1)Nc1ccccc1F`, the IC50 was determined as 55.5 µM. Regarding `O=C(C1CCCN1C(=O)Nc1cccc(Cl)c1)N1CCC(c2noc3cc(F)ccc23)CC1` (stereo not given), the IC50 was determined as 145 µM.

For the compound `COc1ccccc1NC(=S)NCC(=O)N1CCC(c2noc3cc(F)ccc23)CC1`, the IC50 stood at 4.1 µM. In the case of `O=C(NCC(=O)N1CCC(c2noc3cc(F)ccc23)CC1)Nc1cccc(Br)c1`, the IC50 came out at 9.3 µM. For `O=C(NCC(=O)N1CCC(c2noc3cc(F)ccc23)CC1)Nc1cccc(Cl)c1`, the IC50 was 144 µM.

For the compound `O=C(CNC(=S)Nc1ccccc1)N1CCC(c2noc3cc(F)ccc23)CC1`, the half-inhibitory concentration (IC50) came to 380 µM. Same read-out and setting: the value for `O=C(C1CCCN1C(=S)Nc1cccc(Cl)c1)N1CCC(c2noc3cc(F)ccc23)CC1` (stereo not given) was 126 µM; that for `COc1ccc(NC(=S)N2CCCC2C(=O)N2CCC(c3noc4cc(F)ccc34)CC2)cc1` (stereo not given) was 3.9 µM; that for `O=C(NCC(=O)N1CCC(c2noc3cc(F)ccc23)CC1)Nc1ccccc1` was 390 µM. On the same count and under the same terms, to `O=C(NCC(=O)N1CCC(c2noc3cc(F)ccc23)CC1)Nc1ccc(F)cc1` belongs 75.8 µM; to `COc1ccccc1NC(=O)NCC(=O)N1CCC(c2noc3cc(F)ccc23)CC1`, 20.2 µM; to `O=C(C1CCCN1C(=S)Nc1cccc(Br)c1)N1CCC(c2noc3cc(F)ccc23)CC1` (stereo not given), 4.7 µM. Same read-out and setting: to `O=C(NCC(=O)N1CCC(c2noc3cc(F)ccc23)CC1)Nc1ccc(Cl)cc1` belongs 83.9 µM; to `O=C(C1CCCN1C(=S)Nc1ccc(F)cc1)N1CCC(c2noc3cc(F)ccc23)CC1` (stereo not given), 70.9 µM.

As for `COc1cccc(NC(=S)NCC(=O)N2CCC(c3noc4cc(F)ccc34)CC2)c1`, the IC50 worked out at 15.3 µM.

Turning to `COc1cccc(NC(=O)NCC(=O)N2CCC(c3noc4cc(F)ccc34)CC2)c1`, the IC50 amounted to 21.1 µM.
